Each block holds one compound with its values, some of them ahead of it. Activity calls are given as the source filed them. No cut-off for these calls is given here.
How the values were obtained:
[1] = target: WD repeat-containing protein 5 (Homo sapiens) (UniProt P61964)
[2] = tested on: HEK293; conditions: Homo sapiens, dose 1000.0 nM, time 20.0 hrs
[3] = target: Polycomb protein EED (Homo sapiens) (UniProt O75530)
[4] = target: T1, Histone-arginine methyltransferase CARM1 (Homo sapiens, UniProt Q86X55); assay: Inhibition of human PRMT4 assessed as inhibition constant using peptide as substrate
T1 sequence (Q86X55 whole entry): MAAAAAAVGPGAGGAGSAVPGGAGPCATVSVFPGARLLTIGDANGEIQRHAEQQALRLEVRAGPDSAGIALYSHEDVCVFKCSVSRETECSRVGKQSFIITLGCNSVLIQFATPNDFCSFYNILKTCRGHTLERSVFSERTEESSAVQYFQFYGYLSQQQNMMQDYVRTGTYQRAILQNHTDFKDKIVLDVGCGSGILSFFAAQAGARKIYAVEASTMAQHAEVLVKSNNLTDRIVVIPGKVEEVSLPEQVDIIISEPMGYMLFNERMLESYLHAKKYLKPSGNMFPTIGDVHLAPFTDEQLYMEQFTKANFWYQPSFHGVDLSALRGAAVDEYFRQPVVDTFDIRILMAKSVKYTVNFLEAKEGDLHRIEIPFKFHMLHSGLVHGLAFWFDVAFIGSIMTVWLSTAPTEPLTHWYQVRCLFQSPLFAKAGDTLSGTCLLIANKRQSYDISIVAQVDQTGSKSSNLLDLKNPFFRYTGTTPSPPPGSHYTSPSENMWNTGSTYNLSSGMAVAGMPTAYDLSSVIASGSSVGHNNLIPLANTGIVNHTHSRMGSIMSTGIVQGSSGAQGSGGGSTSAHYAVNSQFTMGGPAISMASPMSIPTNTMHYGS

[5] = target: RNA-binding protein FXR1 (Homo sapiens) (UniProt P51114)
[6] = target: T1, Histone-arginine methyltransferase CARM1; assay: (§1) Inhibition of human PRMT4 using (3H) methylated biotin labelled peptide as substrate in presence of 3H-SAM by scintillation proximity assay
Summary of the method: (§2)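 Scintillation proximity assay: 3H-SAM as methyl donor, with non-tritiated SAM added when needed. The 3H-methylated biotinylated peptide is captured on streptavidin/scintillant-coated plates and read as counts per minute. IC50 comes from compound titration under balanced conditions, with substrate and cofactor at their Km values. Run in triplicate, mean ± SD. Ki is derived from IC50.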

[7] = target: AT-rich interactive domain-containing protein 4A (Homo sapiens) (UniProt P29374)
[8] = target: Tudor domain-containing protein 3 (Homo sapiens) (UniProt Q9H7E2)
[9] = target: Growth/differentiation factor 2 (Homo sapiens) (UniProt Q9UK05)
[10] = target: T2, Protein arginine N-methyltransferase 6 (Homo sapiens, UniProt Q96LA8); assay: Inhibition of human PRMT6 assessed as inhibition constant using peptide as substrate
Target sequence in this assay (Q96LA8 whole entry): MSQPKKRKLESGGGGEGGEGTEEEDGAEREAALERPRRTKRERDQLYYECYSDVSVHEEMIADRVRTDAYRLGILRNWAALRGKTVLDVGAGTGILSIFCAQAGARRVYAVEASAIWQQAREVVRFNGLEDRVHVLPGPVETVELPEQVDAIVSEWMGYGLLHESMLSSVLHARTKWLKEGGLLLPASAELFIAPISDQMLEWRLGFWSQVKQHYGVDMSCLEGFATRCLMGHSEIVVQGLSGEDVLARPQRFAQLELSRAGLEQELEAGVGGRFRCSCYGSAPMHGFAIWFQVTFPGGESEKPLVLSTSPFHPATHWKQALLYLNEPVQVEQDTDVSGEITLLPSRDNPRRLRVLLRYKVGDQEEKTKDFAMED

[11] = tested on: MCF7; assay: Antiproliferative activity against human MCF7 cells assessed as decrease in cell number at 0.1 uM incubated for 10 days by vybrant dye cycle green/ Enzo-nuclear-ID red staining based live cell imaging analysis relative to control; assay type: functional; set-up: scale not given: the % may be the effect or the level left; conditions: time 10 day
[12] = target: Peregrin (Homo sapiens) (UniProt P55201)
[13] = target: T3, Protein arginine N-methyltransferase 8 (Homo sapiens, UniProt Q9NR22); assay: Inhibition of human PRMT8 assessed as inhibition constant in presence of cofactor SAM
Target sequence in this assay (Q9NR22 whole entry): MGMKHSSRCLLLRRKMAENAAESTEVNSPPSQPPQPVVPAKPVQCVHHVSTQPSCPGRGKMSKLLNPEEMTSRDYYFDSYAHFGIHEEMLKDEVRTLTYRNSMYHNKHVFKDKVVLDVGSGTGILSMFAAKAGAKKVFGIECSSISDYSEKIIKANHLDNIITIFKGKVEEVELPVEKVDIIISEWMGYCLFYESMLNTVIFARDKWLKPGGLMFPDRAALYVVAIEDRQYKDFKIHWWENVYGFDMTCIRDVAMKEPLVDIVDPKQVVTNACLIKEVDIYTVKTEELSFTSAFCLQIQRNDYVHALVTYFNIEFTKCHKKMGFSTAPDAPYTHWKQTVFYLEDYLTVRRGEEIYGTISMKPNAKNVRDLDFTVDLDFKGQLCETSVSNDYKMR

[14] = target: E3 ubiquitin-protein ligase UHRF1 (Homo sapiens) (UniProt Q96T88)
[15] = tested on: HEK293; conditions: Homo sapiens, dose 333.0 nM, time 20.0 hrs
[16] = target: T2, Protein arginine N-methyltransferase 6; assay: Inhibition of human PRMT6 assessed as inhibition constant in presence of cofactor SAM
Target sequence in this assay (Q96LA8 whole entry): as the sequence (Q96LA8 whole entry) above

[17] = target: T1, Histone-arginine methyltransferase CARM1; assay: Binding affinity to human PRMT4 assessed as inhibition constant using (3H) methylated biotin labelled peptide as substrate in presence of 3H-SAM by scintillation proximity assay
[18] = target: T2, Protein arginine N-methyltransferase 6; assay: Inhibition of human PRMT6 using (3H) methylated biotin labelled peptide as substrate incubated for 30 mins in presence of 3H-SAM by scintillation proximity assay
Target sequence in this assay (Q96LA8 whole entry): as above

[19] = target: T1, Histone-arginine methyltransferase CARM1; assay: Inhibition of human PRMT4 assessed as inhibition constant in presence of cofactor SAM
[20] = tested on: HFF; assay: Cytotoxicity in human HFF cells assessed as cell confluency at <=1 uM incubated for 96 hrs by phase contrast cell imaging analysis; assay type: toxicity, cell-based
[21] = target: T3, Protein arginine N-methyltransferase 8; assay: Inhibition of human PRMT8 assessed as inhibition constant using peptide as substrate
Target sequence in this assay (Q9NR22 whole entry): as the sequence (Q9NR22 whole entry) above

[22] = target: T3, Protein arginine N-methyltransferase 8; assay: Inhibition of human PRMT8 using (3H) methylated biotin labelled peptide as substrate in presence of 3H-SAM by scintillation proximity assay
Summary of the method: as §2, with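 “IC50. A lower enzyme level (5 nM) is used for some potent compounds.” for “IC50.”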

[23] = target: Staphylococcal nuclease domain-containing protein 1 (Homo sapiens) (UniProt Q7KZF4)
[24] = tested on: HEK293; assay: Cytotoxicity in human HEK293 cells assessed as inhibition of cell growth at 1 uM incubated for 4 days by phase contrast cell imaging analysis; assay type: toxicity, cell-based; conditions: hek293, 96 h, time 4 day
[25] = target: T3, Protein arginine N-methyltransferase 8; assay: Binding affinity to human PRMT8 assessed as inhibition constant using (3H) methylated biotin labelled peptide as substrate in presence of 3H-SAM by scintillation proximity assay
Summary of the method: as §2, with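 “IC50. A lower enzyme level (5 nM) is used for some potent compounds.” for “IC50.”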
Target sequence in this assay (Q9NR22 whole entry): as above

[26] = target: T4, Protein arginine N-methyltransferase 1 (Homo sapiens, UniProt Q99873); assay: Inhibition of PRMT1 in human MCF7 cells assessed as decrease in H4R3me2a level incubated for 48 hrs by Western blotting analysis; assay type: cell-based
Target sequence in this assay (Q99873 whole entry, looked up): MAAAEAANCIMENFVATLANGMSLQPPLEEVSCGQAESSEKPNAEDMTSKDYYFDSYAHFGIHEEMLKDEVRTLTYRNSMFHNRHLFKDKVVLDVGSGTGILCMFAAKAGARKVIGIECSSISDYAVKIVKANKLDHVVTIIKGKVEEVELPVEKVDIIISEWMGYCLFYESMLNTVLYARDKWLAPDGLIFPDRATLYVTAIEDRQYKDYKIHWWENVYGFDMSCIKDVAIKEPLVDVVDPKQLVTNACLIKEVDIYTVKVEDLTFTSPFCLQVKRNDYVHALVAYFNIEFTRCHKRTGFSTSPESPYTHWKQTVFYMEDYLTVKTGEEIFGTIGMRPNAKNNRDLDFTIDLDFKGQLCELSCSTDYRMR

[27] = target: T5, Histone-arginine methyltransferase CARM1 (Homo sapiens) (UniProt Q86X55); assay: as §1
T5 sequence (whole entry): T1 sequence (Q86X55 whole entry)
Summary of the method: as §2

[28] = target: T6, Protein arginine N-methyltransferase 9 (Homo sapiens) (UniProt Q6P2P2); assay: Inhibition of human PRMT9 using (3H) methylated biotin labelled peptide as substrate in presence of 3H-SAM by scintillation proximity assay
T6 sequence (whole entry): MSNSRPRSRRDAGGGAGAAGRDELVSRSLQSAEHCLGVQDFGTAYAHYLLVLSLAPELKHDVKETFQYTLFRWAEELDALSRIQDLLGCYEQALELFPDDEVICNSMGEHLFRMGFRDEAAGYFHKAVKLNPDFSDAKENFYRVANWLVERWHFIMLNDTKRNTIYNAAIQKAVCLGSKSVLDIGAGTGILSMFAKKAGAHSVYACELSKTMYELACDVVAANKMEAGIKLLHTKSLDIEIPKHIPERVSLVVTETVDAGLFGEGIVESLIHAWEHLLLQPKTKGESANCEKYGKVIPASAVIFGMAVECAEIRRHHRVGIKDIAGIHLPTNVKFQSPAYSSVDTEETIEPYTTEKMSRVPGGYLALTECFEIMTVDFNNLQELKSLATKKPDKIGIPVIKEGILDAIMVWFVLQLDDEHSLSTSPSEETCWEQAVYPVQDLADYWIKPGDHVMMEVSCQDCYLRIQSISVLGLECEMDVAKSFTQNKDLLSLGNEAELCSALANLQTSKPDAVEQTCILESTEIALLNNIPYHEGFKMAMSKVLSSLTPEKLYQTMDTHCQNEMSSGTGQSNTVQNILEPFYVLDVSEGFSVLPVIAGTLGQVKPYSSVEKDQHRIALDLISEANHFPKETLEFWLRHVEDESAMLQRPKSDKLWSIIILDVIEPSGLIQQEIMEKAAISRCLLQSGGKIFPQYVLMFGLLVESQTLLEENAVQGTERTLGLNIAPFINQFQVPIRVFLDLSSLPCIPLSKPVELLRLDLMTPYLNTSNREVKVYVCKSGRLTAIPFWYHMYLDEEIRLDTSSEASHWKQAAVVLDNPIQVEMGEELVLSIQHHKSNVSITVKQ
Summary of the method: as §2, with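 “IC50. A lower enzyme level (5 nM) is used for some potent compounds.” for “IC50.”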

[29] = target: T7, Protein arginine N-methyltransferase 3 (Homo sapiens, UniProt O60678); assay: Inhibition of human PRMT3 using (3H) methylated biotin labelled peptide as substrate in presence of 3H-SAM by scintillation proximity assay
[30] = target: T4, Protein arginine N-methyltransferase 1; assay: Inhibition of human PRMT1 using (3H) methylated biotin labelled peptide as substrate in presence of 3H-SAM by scintillation proximity assay
[31] = target: T8, Protein arginine N-methyltransferase 7 (Homo sapiens) (UniProt Q9NVM4); assay: Inhibition of human PRMT7 using (3H) methylated biotin labelled peptide as substrate in presence of 3H-SAM by scintillation proximity assay
T8 sequence (whole entry): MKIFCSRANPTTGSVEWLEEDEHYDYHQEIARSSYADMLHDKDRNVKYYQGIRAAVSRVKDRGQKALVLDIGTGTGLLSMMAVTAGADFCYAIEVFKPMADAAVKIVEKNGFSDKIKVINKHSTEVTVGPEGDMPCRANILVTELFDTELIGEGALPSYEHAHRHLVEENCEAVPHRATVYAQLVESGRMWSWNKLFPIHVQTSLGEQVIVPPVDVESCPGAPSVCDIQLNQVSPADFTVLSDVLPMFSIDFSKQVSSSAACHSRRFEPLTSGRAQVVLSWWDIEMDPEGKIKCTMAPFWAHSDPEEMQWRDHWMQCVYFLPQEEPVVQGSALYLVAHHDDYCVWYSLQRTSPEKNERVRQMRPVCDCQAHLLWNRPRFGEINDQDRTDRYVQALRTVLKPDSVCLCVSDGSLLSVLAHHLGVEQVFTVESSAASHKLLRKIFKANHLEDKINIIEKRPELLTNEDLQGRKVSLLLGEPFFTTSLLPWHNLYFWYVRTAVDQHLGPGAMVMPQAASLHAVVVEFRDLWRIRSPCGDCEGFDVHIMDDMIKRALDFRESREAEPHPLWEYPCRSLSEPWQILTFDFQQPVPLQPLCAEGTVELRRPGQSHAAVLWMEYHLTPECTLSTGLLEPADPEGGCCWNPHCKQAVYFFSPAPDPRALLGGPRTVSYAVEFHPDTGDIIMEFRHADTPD
Summary of the method: as §2, with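 “IC50. A lower enzyme level (5 nM) is used for some potent compounds.” for “IC50.”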

[32] = target: Protein arginine N-methyltransferase 5 (Homo sapiens) (UniProt O14744); assay: Inhibition of human PRMT5 using (3H) methylated biotin labelled peptide as substrate in presence of 3H-SAM by scintillation proximity assay
Summary of the method: as §2, with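 “IC50. A lower enzyme level (5 nM) is used for some potent compounds.” for “IC50.”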

[33] = target: T2, Protein arginine N-methyltransferase 6; assay: Inhibition of human PRMT6 using (3H) methylated biotin labelled peptide as substrate in presence of 3H-SAM by scintillation proximity assay
[34] = target: T2, Protein arginine N-methyltransferase 6; assay: Binding affinity to human PRMT6 assessed as inhibition constant using (3H) methylated biotin labelled peptide as substrate in presence of 3H-SAM by scintillation proximity assay
Summary of the method: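 Scintillation proximity assay with 3H-SAM as methyl donor, topped up with unlabelled SAM when needed. The methylated biotinylated peptide was captured on streptavidin/scintillant-coated plates and counted as cpm. IC50 came from compound titration at Km concentrations of both peptide substrate and SAM, in triplicate, reported as mean ± SD. Ki was calculated from IC50.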
Target sequence in this assay (Q96LA8 whole entry): as the sequence (Q96LA8 whole entry) above

[35] = target: T4, Protein arginine N-methyltransferase 1; assay: Binding affinity to human PRMT1 assessed as inhibition constant using (3H) methylated biotin labelled peptide as substrate in presence of 3H-SAM by scintillation proximity assay
Target sequence in this assay (Q99873 whole entry): as the sequence (Q99873 whole entry, looked up) above

[36] = target: T7, Protein arginine N-methyltransferase 3; assay: Binding affinity to human PRMT3 assessed as inhibition constant using (3H) methylated biotin labelled peptide as substrate in presence of 3H-SAM by scintillation proximity assay
Target sequence in this assay (O60678 whole entry): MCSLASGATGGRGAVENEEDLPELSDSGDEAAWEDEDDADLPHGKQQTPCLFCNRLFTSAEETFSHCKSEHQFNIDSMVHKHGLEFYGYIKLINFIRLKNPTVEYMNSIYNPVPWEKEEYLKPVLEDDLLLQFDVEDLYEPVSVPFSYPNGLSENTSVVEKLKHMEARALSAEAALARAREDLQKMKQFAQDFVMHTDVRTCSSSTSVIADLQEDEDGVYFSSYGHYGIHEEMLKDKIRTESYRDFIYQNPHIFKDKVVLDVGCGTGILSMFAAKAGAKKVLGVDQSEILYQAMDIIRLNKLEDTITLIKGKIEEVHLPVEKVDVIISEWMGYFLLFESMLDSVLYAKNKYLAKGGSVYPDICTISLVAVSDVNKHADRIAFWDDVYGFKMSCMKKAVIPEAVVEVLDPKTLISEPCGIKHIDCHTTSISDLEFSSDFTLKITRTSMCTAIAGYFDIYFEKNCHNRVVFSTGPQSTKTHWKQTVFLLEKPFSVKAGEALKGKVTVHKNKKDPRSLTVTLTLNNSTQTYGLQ

Sequence of Protein arginine N-methyltransferase 5 (Homo sapiens) (O14744 whole entry): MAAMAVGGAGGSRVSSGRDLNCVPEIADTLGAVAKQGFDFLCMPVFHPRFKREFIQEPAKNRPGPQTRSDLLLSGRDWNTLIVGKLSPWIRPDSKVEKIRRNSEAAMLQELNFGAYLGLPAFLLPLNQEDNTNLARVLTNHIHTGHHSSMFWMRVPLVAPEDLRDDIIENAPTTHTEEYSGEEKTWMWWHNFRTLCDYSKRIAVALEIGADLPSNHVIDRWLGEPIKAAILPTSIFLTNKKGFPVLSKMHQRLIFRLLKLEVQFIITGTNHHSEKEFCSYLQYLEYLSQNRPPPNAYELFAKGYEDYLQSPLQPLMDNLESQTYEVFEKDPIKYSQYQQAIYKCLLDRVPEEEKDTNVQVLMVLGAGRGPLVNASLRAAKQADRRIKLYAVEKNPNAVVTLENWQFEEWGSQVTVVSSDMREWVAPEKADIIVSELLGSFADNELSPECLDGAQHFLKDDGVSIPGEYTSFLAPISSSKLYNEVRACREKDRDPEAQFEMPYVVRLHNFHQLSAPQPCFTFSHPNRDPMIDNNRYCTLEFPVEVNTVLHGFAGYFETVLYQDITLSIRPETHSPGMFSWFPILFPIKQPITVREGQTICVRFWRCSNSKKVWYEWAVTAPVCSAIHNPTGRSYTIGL
Sequence of AT-rich interactive domain-containing protein 4A (Homo sapiens) (P29374 whole entry, the tested form may be a part): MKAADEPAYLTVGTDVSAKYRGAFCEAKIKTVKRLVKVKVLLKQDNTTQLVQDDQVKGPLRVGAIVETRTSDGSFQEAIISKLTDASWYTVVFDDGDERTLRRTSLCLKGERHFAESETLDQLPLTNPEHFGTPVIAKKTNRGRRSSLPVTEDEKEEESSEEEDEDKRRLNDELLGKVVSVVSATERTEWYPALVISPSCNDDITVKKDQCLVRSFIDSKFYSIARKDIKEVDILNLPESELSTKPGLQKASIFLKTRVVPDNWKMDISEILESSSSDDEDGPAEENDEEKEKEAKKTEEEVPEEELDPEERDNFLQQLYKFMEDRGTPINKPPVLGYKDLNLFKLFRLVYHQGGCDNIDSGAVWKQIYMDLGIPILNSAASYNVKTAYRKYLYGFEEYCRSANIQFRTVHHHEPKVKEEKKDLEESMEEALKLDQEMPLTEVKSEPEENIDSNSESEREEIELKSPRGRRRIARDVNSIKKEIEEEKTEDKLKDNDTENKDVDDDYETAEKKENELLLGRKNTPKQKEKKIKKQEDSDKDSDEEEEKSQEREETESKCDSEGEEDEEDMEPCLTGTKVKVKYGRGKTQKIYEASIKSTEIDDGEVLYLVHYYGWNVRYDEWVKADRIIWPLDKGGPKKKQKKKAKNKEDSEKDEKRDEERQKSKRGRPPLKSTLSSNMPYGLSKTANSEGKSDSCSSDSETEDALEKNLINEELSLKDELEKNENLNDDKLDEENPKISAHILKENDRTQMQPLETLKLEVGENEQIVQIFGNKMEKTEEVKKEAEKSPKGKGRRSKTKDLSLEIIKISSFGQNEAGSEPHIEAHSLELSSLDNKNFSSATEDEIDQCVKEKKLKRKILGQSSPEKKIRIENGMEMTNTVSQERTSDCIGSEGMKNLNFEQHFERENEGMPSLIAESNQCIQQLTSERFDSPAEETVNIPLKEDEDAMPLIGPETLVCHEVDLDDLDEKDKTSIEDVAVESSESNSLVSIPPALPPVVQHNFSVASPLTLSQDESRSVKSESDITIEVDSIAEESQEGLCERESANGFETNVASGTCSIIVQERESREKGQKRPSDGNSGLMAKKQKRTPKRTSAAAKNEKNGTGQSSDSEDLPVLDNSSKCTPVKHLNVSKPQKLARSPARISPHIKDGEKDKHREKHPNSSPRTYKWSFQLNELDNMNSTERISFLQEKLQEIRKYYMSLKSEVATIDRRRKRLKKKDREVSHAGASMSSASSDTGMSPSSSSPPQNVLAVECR
Sequence of RNA-binding protein FXR1 (Homo sapiens) (P51114 whole entry): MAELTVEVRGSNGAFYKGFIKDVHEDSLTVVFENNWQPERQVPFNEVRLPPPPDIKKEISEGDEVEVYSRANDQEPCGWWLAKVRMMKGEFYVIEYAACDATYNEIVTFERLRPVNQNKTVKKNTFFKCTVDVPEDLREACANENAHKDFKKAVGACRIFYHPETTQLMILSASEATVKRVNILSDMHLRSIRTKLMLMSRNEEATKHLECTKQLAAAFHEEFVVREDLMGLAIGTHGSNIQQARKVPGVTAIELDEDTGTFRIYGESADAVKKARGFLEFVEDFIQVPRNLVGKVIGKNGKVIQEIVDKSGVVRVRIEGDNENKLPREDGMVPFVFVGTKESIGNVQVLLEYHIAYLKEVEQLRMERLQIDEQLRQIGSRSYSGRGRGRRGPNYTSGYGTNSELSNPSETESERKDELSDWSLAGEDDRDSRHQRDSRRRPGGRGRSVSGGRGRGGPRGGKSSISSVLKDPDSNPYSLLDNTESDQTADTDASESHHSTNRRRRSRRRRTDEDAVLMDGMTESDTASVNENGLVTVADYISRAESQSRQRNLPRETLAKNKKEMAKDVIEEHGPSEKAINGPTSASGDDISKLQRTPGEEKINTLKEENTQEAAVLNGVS
Sequence of Polycomb protein EED (Homo sapiens) (O75530 2-441 limits assumed): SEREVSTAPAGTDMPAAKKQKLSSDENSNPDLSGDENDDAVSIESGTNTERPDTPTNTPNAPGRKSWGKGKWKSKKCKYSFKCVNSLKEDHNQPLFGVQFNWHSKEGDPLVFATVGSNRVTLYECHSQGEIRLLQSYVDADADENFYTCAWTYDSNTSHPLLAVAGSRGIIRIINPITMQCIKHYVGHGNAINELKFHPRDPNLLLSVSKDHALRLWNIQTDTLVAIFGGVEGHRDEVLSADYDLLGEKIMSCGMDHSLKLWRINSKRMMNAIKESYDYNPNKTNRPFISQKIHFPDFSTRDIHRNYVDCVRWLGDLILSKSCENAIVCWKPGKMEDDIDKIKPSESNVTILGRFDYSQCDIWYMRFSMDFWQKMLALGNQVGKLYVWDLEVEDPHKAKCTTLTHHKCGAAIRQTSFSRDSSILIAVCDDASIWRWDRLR

SMILES: CC(C)Oc1ccc(-c2c[nH]cc2CN(C)CCN)cc1
ΔTm [1]: -1.3 °C
inhibition [2]: Active
deltaTm [3]: inactive
IC50 [4]: Not Active
deltaTm [5]: inactive
IC50 [6]: 83 nM
deltaTm [7]: inactive
deltaTm [8]: inactive
ΔTm [9]: -3 °C
IC50 [10]: Not Active
Activity [11]: 30%
ΔTm [12]: -0.3 °C
IC50 [13]: Not Active
ΔTm [14]: -1.5 °C
inhibition [15]: Active
IC50 [16]: Not Active
Ki [17]: 23 nM
IC50 [18]: Not Active
IC50 [19]: Not Active
Activity [20]: Non-Toxic
IC50 [21]: Not Active
IC50 [22]: 5 nM
deltaTm [23]: inactive
Activity [24]: Toxic
Ki [25]: 1.3 nM

SMILES: CC(C)Oc1ccc(-c2c[nH]cc2CN(C)CCO)cc1
inhibition [26]: inactive
inhibition [27]: inactive
inhibition [28]: inactive
inhibition [29]: inactive
inhibition [30]: inactive
inhibition [31]: inactive
inhibition [32]: inactive
inhibition [22]: inactive
inhibition [33]: inactive

SMILES: CC(C)Oc1ccc(-c2c[nH]cc2CN(C)CC(N)=O)cc1
inhibition [26]: inactive
inhibition [27]: inactive
inhibition [28]: inactive
inhibition [29]: inactive
inhibition [30]: inactive
inhibition [31]: inactive
inhibition [32]: inactive
inhibition [22]: inactive
inhibition [33]: inactive

SMILES: CC(C)Oc1ccc(-c2c[nH]cc2C(=O)N(C)CCN)cc1
inhibition [26]: inactive
inhibition [27]: inactive
inhibition [28]: inactive
inhibition [29]: inactive
inhibition [30]: inactive
inhibition [31]: inactive
inhibition [32]: inactive
inhibition [22]: inactive
inhibition [33]: inactive

Next, values leading:

inhibition [28]: inactive
inhibition [31]: inactive
inhibition [32]: inactive
Ki [34]: 3 nM
IC50 [22]: 42 nM
IC50 [33]: 9 nM
Ki [25]: 17 nM
SMILES: CN(CCN)Cc1c[nH]cc1-c1cccc(C(F)(F)F)c1

IC50 [6]: > 75000 nM
inhibition [28]: inactive
IC50 [29]: > 100000 nM
Ki [17]: > 37500 nM
IC50 [30]: > 20000 nM
Ki [35]: > 10000 nM
inhibition [31]: inactive
inhibition [32]: inactive
Ki [34]: 110 nM
IC50 [22]: 3000 nM
Ki [36]: > 50000 nM
IC50 [33]: 230 nM
Ki [25]: 1500 nM
SMILES: CN(CCN)Cc1n[nH]nc1-c1cccc(C(F)(F)F)c1

Reference: ChEMBL document CHEMBL5715953, “A Potent, Selective, and Cell-Active Inhibitor of Human Type I Protein Arginine Methyltransferases” (ACS Chem Biol, 2016)
